Assays:
HepG2 = test: Hepatoprotective activity against APAP-induced toxicity in human HepG2 cells assessed as cell survival rate at 10 uM after 48 hrs by MTT assay (reference value: 23 %); assay type: functional
L02 = test: Hepatoprotective activity against D-GalN-induced toxicity in human HL-7702 cells assessed as cell survival rate at 10 uM preincubated for 48 hrs followed by D-GalN stimulation for 8 hrs by MTT assay (reference value: 33 %); assay type: functional; conditions: time 56 hrs
Procedure, shortened: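 Normal human HL-7702 hepatocytes were injured with D-galactosamine at 60 mM, with test compounds at 10 μM. Viability was measured by the MTT method as OD, and survival rate was expressed as a percentage of untreated control cells. Bicyclol at 10 μM served as the positive control. Statistics compared treated cells with the D-GalN model group.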

| Structure (SMILES) | Activity (HepG2) [%] | Activity (L02) [%] |
| --- | --- | --- |
| CC(C)C[C@@](O)(CC(=O)OCc1ccc(O[C@@H]2O[C@H](CO)[C@@H](O)[C@H](O)[C@H]2O)cc1)C(=O)OCc1ccc(O[C@@H]2O[C@H](CO)[C@@H](O)[C@H](O)[C@H]2O)cc1 | 23 | – |
| CC(C)C[C@](CC(=O)OCc1ccc(O[C@@H]2O[C@H](COCc3ccc(O)cc3)[C@@H](O)[C@H](O)[C@H]2O)cc1)(O[C@@H]1O[C@H](CO)[C@@H](O)[C@H](O)[C@H]1O)C(=O)OCc1ccc(O[C@@H]2O[C@H](CO)[C@@H](O)[C@H](O)[C@H]2O)cc1 | 32 | 39 |
| CC(=O)OC[C@H]1O[C@@H](O[C@@](CC(=O)OCc2ccc(O[C@@H]3O[C@H](CO)[C@@H](O)[C@H](O)[C@H]3O)cc2)(CC(C)C)C(=O)OCc2ccc(O[C@@H]3O[C@H](CO)[C@@H](O)[C@H](O)[C@H]3O)cc2)[C@H](O)[C@@H](O)[C@@H]1O | 14 | 39 |
| CC(C)C[C@@](O)(CC(=O)OCc1ccc(O[C@@H]2O[C@H](CO)[C@@H](O)[C@H](O)[C@H]2O)cc1)C(=O)OCc1ccc(O[C@@H]2O[C@H](CO)[C@@H](O)[C@H](O)[C@H]2OCc2ccc(O)cc2)cc1 | 19 | 49 |
| CC(C)C[C@](CC(=O)OCc1ccc(O[C@@H]2O[C@H](CO)[C@@H](O)[C@H](O)[C@H]2O)cc1)(O[C@@H]1O[C@H](CO)[C@@H](O)[C@H](O)[C@H]1OC(=O)/C=C/c1ccc(O[C@@H]2O[C@H](CO)[C@@H](O)[C@H](O)[C@H]2O)cc1)C(=O)OCc1ccc(O[C@@H]2O[C@H](CO)[C@@H](O)[C@H](O)[C@H]2O)cc1 | 25 | 43 |
| COC(=O)C[C@](O)(CC(C)C)C(=O)OCc1ccc(O[C@@H]2O[C@H](CO)[C@@H](O)[C@H](O)[C@H]2O)cc1 | 28 | 64 |
| CC(C)C[C@](CC(=O)OCc1ccc(O[C@@H]2O[C@H](CO)[C@@H](O)[C@H](O)[C@H]2O)cc1)(O[C@@H]1O[C@H](CO)[C@@H](O)[C@H](O)[C@H]1OC(=O)/C=C\c1ccc(O)cc1)C(=O)OCc1ccc(O[C@@H]2O[C@H](CO)[C@@H](O)[C@H](O)[C@H]2O)cc1 | 21 | 39 |
| CC(C)C[C@](CC(=O)OCc1ccc(O[C@@H]2O[C@H](CO)[C@@H](O)[C@H](O)[C@H]2O)cc1)(O[C@@H]1O[C@H](CO)[C@@H](O)[C@H](O)[C@H]1O)C(=O)OCc1ccc(O[C@@H]2O[C@H](CO)[C@@H](O)[C@H](O)[C@H]2O)cc1 | 35 | – |
| CC(C)C[C@](CC(=O)OCc1ccc(O[C@@H]2O[C@H](CO)[C@@H](O)[C@H](O)[C@H]2O)cc1)(O[C@@H]1O[C@H](CO)[C@@H](O)[C@H](O)[C@H]1OC(=O)/C=C/c1ccc(O)cc1)C(=O)OCc1ccc(O[C@@H]2O[C@H](CO)[C@@H](O)[C@H](O)[C@H]2O)cc1 | 23 | 52 |
| CC(C)C[C@@](O)(CC(=O)OCc1ccc(O[C@@H]2O[C@H](COCc3ccc(O)cc3)[C@@H](O)[C@H](O)[C@H]2O)cc1)C(=O)OCc1ccc(O[C@@H]2O[C@H](CO)[C@@H](O)[C@H](O)[C@H]2O)cc1 | 27 | 60 |
| CC(C)C[C@@](O)(CC(=O)OCc1ccc(O[C@@H]2O[C@H](CO)[C@@H](O)[C@H](O)[C@H]2O)cc1)C(=O)OCc1ccc(O[C@@H]2O[C@H](COCc3ccc(O)cc3)[C@@H](O)[C@H](O)[C@H]2O)cc1 | 28 | 55 |
| CC(C)C[C@](CC(=O)O)(O[C@@H]1O[C@H](CO)[C@@H](O)[C@H](O)[C@H]1O)C(=O)OCc1ccc(O[C@@H]2O[C@H](CO)[C@@H](O)[C@H](O)[C@H]2O)cc1 | 27 | – |
| CC(C)C[C@@](O)(CC(=O)O)C(=O)OCc1ccc(O[C@@H]2O[C@H](CO)[C@@H](O)[C@H](O)[C@H]2O)cc1 | 28 | – |
| CC(C)C[C@](O)(C(=O)OCc1ccc(O[C@@H]2O[C@H](CO)[C@@H](O)[C@H](O)[C@H]2O)cc1)[C@H](O)C(=O)OCc1ccc(O[C@@H]2O[C@H](CO)[C@@H](O)[C@H](O)[C@H]2O)cc1 | 23 | – |
| CC(C)C[C@@](O)(CC(=O)OCc1ccc(O[C@@H]2O[C@H](CO[C@@H]3O[C@H](CO)[C@@H](O)[C@H](O)[C@H]3O)[C@@H](O)[C@H](O)[C@H]2O)cc1)C(=O)OCc1ccc(O[C@@H]2O[C@H](CO)[C@@H](O)[C@H](O)[C@H]2O)cc1 | 28 | 38 |
| CC(C)C[C@](CC(=O)OCc1ccc(O[C@@H]2O[C@H](CO)[C@@H](O)[C@H](O)[C@H]2O)cc1)(O[C@@H]1O[C@H](CO)[C@@H](O)[C@H](O)[C@H]1OC(=O)/C=C\c1ccc(O[C@@H]2O[C@H](CO)[C@@H](O)[C@H](O)[C@H]2O)cc1)C(=O)OCc1ccc(O[C@@H]2O[C@H](CO)[C@@H](O)[C@H](O)[C@H]2O)cc1 | 17 | 38 |
| CC(C)C[C@@](O)(CC(=O)OCc1ccc(O[C@@H]2O[C@H](CO)[C@@H](O)[C@H](O)[C@H]2O)cc1)C(=O)OCc1ccc(O[C@@H]2O[C@H](CO[C@@H]3O[C@H](CO)[C@@H](O)[C@H](O)[C@H]3O)[C@@H](O)[C@H](O)[C@H]2O)cc1 | 39 | 36 |
| COC(=O)c1cc(OC)c2c(c1-c1c(CO)cc(OC)c3c1OCO3)OCO2 [BICYCLOL] | 32 | 47 |

— ChEMBL document CHEMBL4819036, “Hepatoprotective Glucosyloxybenzyl 2-Hydroxy-2-isobutylsuccinates from Pleione yunnanensis” (2021)
